The record followed here is ChEMBL document CHEMBL4359875, “Development of novel theranostic agents for in vivo amyloid imaging and protective effects on human neuroblastoma cells” (Eur J Med Chem, 2019).

The target of data set [1] is Amyloid-beta precursor protein (Mus musculus) (UniProt P12023). Put plainly: Binding affinity to amyloid beta 1 to 42 in C57BL/6 mouse brain hippocampus assessed as plague formation at 1 uM incubated for 5 mins by fluorescence microscopy. The gist of the method:
(§1)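 Frozen brain sections from male APP/PS1 double transgenic mice and age-matched male C57BL/6 wild-type mice, both 10 months old. Sections were washed in PBS to remove OCT, then stained with 1 μM probe or ThT in 10% ethanol for 5 min at room temperature. They were washed twice with ethanol and PBS (0.1 M, pH 7.4) for 10 min. Cortex and hippocampus were imaged by fluorescence microscopy with GFP and Cy5 filter sets.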

Data set [2] shares this target. Put plainly: Binding affinity to amyloid beta 1 to 42 in double transgenic C57BL/6 APPswe/PSEN1 mouse assessed as plaque formation in hippocampus region at 1 uM incubated for 5 mins by fluorescence microscopy. In short, it runs like this: as §1
For data set [3] the target is unchanged. Put plainly: Binding affinity to amyloid beta 1 to 42 in C57BL/6 mouse brain cortex assessed as plague formation at 1 uM incubated for 5 mins by fluorescence microscopy. The gist of the method: as §1
In data set [4] the test system is Mus musculus. Put plainly: In vivo binding affinity to amyloid beta 1 to 42 in C57BL/6 mouse brain assessed as amyloid-beta plaque-compound complex formation at 4 mg/kg, iv measured for 5 to 60 mins by NIR imaging analysis. Format: functional, organism-based. In short, it runs like this: (§2)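 Male APP/PS1 double-transgenic and age-matched wild-type C57BL/6 mice, 12 months old, shaved. Compound 4 mg/kg in 50 μl of 20% DMSO/80% propylene glycol given via tail vein. Mice kept under 2.5% isoflurane in oxygen. Head NIR fluorescence imaged before and at time points from 5 to 60 min after dosing.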

Data set [5] can be described thus: Stability in mouse plasma assessed as remaining compound at 50 uM incubated for 30 to 60 mins by HPLC analysis. It counts as ADME, cell-free. Conditions: read-out: Stability. In short, it runs like this: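 Compound in ethanol (50 μM) added to plasma (1:9 by volume), with PBS as the standard. Incubated at 37 °C for 30 or 60 min. Mixture treated twice with acetonitrile and centrifuged. Supernatant analysed by HPLC on C18 with CH3CN/H2O 85:15 at 1 mL/min, 30 °C.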

Data set [6] addresses T1, Amyloid-beta precursor protein (Homo sapiens, UniProt P05067). Kind of data set: Binding affinity to amyloid beta 1 to 42 (unknown origin) in PBS buffer at pH 7.4 assessed as binding constant by fluorescence based assay. In short, it runs like this: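 Synthetic Aβ1-42 aggregates in PBS. Kd from a saturation binding assay read by fluorescence. Triplicate, mean ± SD.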

Data set [7] has as its system Mus musculus. Kind of data set: In vivo binding affinity to amyloid beta 1 to 42 in APP/PS1 double transgenic C57BL/6 mouse brain assessed as amyloid-beta plaque-compound complex formation at 4 mg/kg, iv measured for 5 to 60 mins by NIR imaging analysis. Format: functional, organism-based. The gist of the method:
as §2

Data set [8] deals with Amyloid-beta precursor protein (Mus musculus) (UniProt P12023). Put plainly: Binding affinity to amyloid beta 1 to 42 in double transgenic C57BL/6 APPswe/PSEN1 mouse assessed as plaque formation in cortex region at 1 uM incubated for 5 mins by fluorescence microscopy. The gist of the method:
as §1

In the next data set the test system is SH-SY5Y. Put plainly: Dark toxicity against human SH-SY5Y cells assessed as reduction in cell viability at 50 uM incubated for 24 hrs by MTT assay. It counts as cell-based. The gist of the method: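 SH-SY5Y seeded at 5000 cells/well and incubated overnight. Compound added at a range of concentrations for 24 h, run with or without light exposure. MTT (5 mg/mL) added for 4 h, then absorbance read at 570 nm.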
For orientation: Formazan colour is commonly taken as a measure of viable cells.

For data set [9], the target named is T1, Amyloid-beta precursor protein. Put plainly: Inhibition of amyloid beta 1 to 42 aggregation in human SH-SY5Y cells incubated for 48 hrs by fluorescence microscopy. It counts as cell-based. In short, it runs like this:
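SH-SY5Y seeded at 2000 cells/well with Aβ1-42 monomer (0.25 μM) alone or plus compound (0.05 or 0.5 μM), 48 h at 37 °C, 5% CO2. Controls got compound after the 2 days. Read as average pixel intensity of four random fields by fluorescence microscopy. Three independent experiments.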

The nature of data set [10]: Photostability of compound. It counts as physicochemical.
Data set [11] has as its target T1, Amyloid-beta precursor protein. Put plainly: Binding affinity to amyloid beta 1 to 42 (unknown origin) in PBS buffer at pH 7.4 assessed as increase in blue shift in maximum absorption at 0.2 uM by fluorescence based assay. In short, it runs like this:
(§3)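 Fluorescence titration in PBS pH 7.4: probe 0.2 μM with stepwise addition of synthetic Aβ1-42 aggregates (0 to 10.0 μM). Emission maxima compared with probe alone in PBS.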

For data set [12] the target is unchanged. Kind of data set: Inhibition of amyloid beta 1 to 42 (unknown origin)-induced cytotoxicity in human SH-SY5Y cells at 1 to 5 uM incubated for 24 hrs by MTT assay. It counts as cell-based. The gist of the method:
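SH-SY5Y at 5000 cells/well, incubated overnight. Treated for 24 h with 5 μM Aβ1-42 monomer plus compound (1 or 5 μM). MTT (5 mg/mL) added for 4 h, absorbance read at 570 nm.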

The nature of data set [13]: Metal chelating activity assessed as compound-Cu2+ complex formation at 20 uM by UV-visible spectroscopy. The gist of the method: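 UV/Vis titration: compound 20 μM in water with CuSO4 added from 0 to 1000 μM. Spectrum recorded after each addition. Triplicate.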
Data set [14] concerns the target T1, Amyloid-beta precursor protein. Put plainly: Binding affinity to amyloid beta 1 to 42 (unknown origin) in PBS buffer at pH 7.4 assessed as increase in red shift in maximum absorption at 0.2 uM by fluorescence based assay. The gist of the method: as §3
Data set [15] shares this target. Put plainly: Inhibition of amyloid beta 1 to 42 (unknown origin)-induced ROS production in human SH-SY5Y cells at 1 and 5 uM incubated for 24 hrs by DCFH-DA staining based fluorescence assay. Format: cell-based. The gist of the method: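 SH-SY5Y at 5000 cells/well, incubated overnight. Medium then replaced with Aβ1-42 (2 μM final) alone or with compound (1 and 5 μM) for 24 h at 37 °C, 5% CO2. DCFH-DA 10 μM added for 30 min at 37 °C, cells washed twice. Fluorescence read at ex/em 488/525 nm. Mean ± SD, Student's t test.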

Activity calls are given as the source filed them. The calls are words filed in the database; no cut-off is given here. Where only a bound is given, the exact number is not on record here.

T1 sequence (P05067 whole entry): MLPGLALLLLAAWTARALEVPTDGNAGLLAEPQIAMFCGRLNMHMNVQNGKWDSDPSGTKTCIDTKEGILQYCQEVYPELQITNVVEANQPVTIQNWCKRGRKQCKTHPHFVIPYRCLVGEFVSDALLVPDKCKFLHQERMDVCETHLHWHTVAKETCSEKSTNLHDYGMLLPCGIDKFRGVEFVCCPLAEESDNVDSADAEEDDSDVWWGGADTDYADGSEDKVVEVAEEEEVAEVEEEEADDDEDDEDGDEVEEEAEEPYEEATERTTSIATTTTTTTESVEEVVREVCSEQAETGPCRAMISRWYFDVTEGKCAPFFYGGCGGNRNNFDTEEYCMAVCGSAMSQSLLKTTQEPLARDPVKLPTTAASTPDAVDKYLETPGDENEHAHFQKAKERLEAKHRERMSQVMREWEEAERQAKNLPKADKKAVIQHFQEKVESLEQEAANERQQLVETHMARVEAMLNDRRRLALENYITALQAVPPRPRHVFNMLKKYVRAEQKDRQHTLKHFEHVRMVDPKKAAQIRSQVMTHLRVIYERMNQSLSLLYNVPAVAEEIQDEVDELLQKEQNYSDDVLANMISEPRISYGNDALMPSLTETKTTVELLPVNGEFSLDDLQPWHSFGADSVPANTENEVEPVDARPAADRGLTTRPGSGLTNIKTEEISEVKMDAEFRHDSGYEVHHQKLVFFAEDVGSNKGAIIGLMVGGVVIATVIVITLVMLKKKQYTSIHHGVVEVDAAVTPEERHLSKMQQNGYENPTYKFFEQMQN
Sequence of Amyloid-beta precursor protein (Mus musculus) (P12023 whole entry): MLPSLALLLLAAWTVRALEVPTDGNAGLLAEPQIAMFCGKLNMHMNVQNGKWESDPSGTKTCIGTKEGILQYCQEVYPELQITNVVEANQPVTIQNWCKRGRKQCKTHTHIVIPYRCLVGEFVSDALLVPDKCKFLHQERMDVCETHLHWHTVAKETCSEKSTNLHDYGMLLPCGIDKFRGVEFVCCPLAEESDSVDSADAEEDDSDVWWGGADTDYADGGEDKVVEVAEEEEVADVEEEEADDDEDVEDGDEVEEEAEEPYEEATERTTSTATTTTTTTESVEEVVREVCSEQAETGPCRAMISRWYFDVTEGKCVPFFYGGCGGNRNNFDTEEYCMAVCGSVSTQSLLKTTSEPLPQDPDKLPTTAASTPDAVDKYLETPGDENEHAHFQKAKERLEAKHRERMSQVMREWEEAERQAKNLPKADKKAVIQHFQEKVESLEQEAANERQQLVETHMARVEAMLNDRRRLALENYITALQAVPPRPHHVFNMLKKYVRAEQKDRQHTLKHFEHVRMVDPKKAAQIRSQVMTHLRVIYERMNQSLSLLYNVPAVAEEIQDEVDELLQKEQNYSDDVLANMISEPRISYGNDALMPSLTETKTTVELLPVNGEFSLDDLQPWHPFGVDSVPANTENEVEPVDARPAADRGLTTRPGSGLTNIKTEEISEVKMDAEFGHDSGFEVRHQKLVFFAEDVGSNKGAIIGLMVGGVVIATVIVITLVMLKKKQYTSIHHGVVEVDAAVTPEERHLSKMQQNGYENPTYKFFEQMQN

One may read the Kd as a measure of binding affinity in units of concentration. `CN1c2ccccc2Sc2cc(/C=C3/SC(=S)N(CC(=O)OCC4COC(C)(C)O4)C3=O)ccc21` (stereo not drawn): the outcome (in data set [1]; in [3]; in the data set with Mus musculus [4]) was inactive. Also, the result (in data set [2]; in the data set on Mus musculus [7]; in data set [8]) was Active. Also, the remaining at 50 µM in [5] was over 96%. In addition, the dissociation constant (Kd) in data set [6] came out at 24.5 nM. Besides, in the data set on SH-SY5Y, the Activity result is “Non-Toxic”. Further, the inhibition entry in [9] is “Dose-dependent effect”. In addition, the Stability entry in [10] was “Stable”. Moreover, the fold change (FC) in data set [11] was determined as 22.
Take `CCOC(=O)CN(CC(=O)OCC)C(=O)CN1C(=O)/C(=C\c2ccc3c(c2)Sc2ccccc2N3C)SC1=S`: the remaining at 50 µM in [5] is over 96%. For the same molecule, the Kd in [6] was 46.3 nM. In addition, in the data set with SH-SY5Y, the Activity entry is “Non-Toxic”. Further, the Stability result in [10] was “Stable”. In data set [11], the fold change (FC) was 38.3.
For the molecule `CN1c2ccccc2Sc2cc(/C=C3/SC(=S)N(CC(=O)N(CC(=O)O)CC(=O)O)C3=O)ccc21`, the remaining at 50 µM in data set [5] is over 96%. Besides, the outcome in [12], in [13] and in data set [15] was Active. For the same molecule, the Kd in [6] is 76.5 nM. Also, the Activity result with SH-SY5Y is on record as “Non-Toxic”. The fold change (FC) in [14] worked out at 2.4. Besides, the Stability entry in [10] was “Stable”.
With `CN1c2ccccc2Sc2cc(/C=C3/SC(=S)N(CC(=O)OCC(O)CO)C3=O)ccc21` (stereo not drawn), the remaining at 50 µM in data set [5] was over 96%. In addition, the outcome in data set [12], in data set [13] and in data set [15] was Active. Also, the Kd in data set [6] stood at 34.9 nM. Also, the Activity entry in the data set on SH-SY5Y is recorded as “Non-Toxic”. In addition, the Stability result in data set [10] was “Stable”. Moreover, the fold change (FC) in data set [11] turned out to be 9.5.
